Measured values published in ChEMBL document CHEMBL1124291, “New actinomycin D analogues as superior chemotherapeutic agents against primary and advanced colon tumors and colon xenografts in nude mice” (J Med Chem, 1988).

Key:
MC-38 [1] = assay: Activity against advanced carcinoma C38 Tumor in CDF1 Mice at dose 0.30 mg/ kg measured as % inhibition of tumor; type: functional; conditions: Mus musculus
B16 [2] = assay: in vivo Antitumor activity against B16 melanoma cells at a optimal dose 300 ug/Kg /inj measured as %ILS (%increase life span); type: functional; conditions: Mus musculus
Method in brief: (§1)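 BDF1 mice in groups of nine were implanted ip on day 0 with 0.2 mL of 1:5 (w/v) B16 melanoma brei; drugs were given ip. Survival is reported as median survival time in days with range, and as %ILS, with survivors counted on day 65 out of total injected.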

B16 [3] = assay: in vivo Antitumor activity against B16 melanoma cells at dose 300 ug/Kg /inj measured as Mean survival time (MST); type: functional, Mus musculus; method in brief: as §1
MC-38 [4] = assay: Mean survival time of treated / untreated group x100. (number of over 100-day survivors/number of total mice in the group) at a dose 0.30 mg/kg; type: functional, Mus musculus; conditions: dose 0.3 mg/kg
Method in brief: (§2)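 CDF1 mice were implanted sc on day 0 with colon 38 adenocarcinoma fragments (70 mg) and given iv drug on days 1, 5 and 9. %T/C = median survival of treated / untreated × 100. Number of mice surviving over 100 days / group total is given in parentheses.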

MC-38 [5] = assay: Activity against advanced carcinoma C38 Tumor in CDF1 Mice at dose 0.60 mg/ kg measured as % inhibition of tumor; type: functional; conditions: Mus musculus
MC-38 [6] = assay: Activity against advanced carcinoma C38 Tumor in CDF1 Mice at dose 1.20 mg/ kg measured as % inhibition of tumor; type: functional; conditions: Mus musculus
MC-38 [7] = assay: Number of toxic deaths/number of mice in a group of non tumored mice treated in parallel with the tumor-bearing mice and observed for 100 days at a dose 1. 20 mg/Kg; value given as 2/9; type: toxicity, cell-based; conditions: mouse, in vivo, 2400 h
Method in brief: (§3)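 Non-tumored CDF1 mice were treated in parallel with colon 38 tumor-bearing mice: iv injections on days 1, 5 and 9, groups of nine. Deaths were counted over 100 days of observation and reported as toxic deaths / mice in group.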

MC-38 [8] = assay: Mean survival time of treated / untreated group x100. (number of over 100-day survivors/number of total mice in the group) at a dose 1.20 mg/kg; type: functional, Mus musculus; conditions: dose 1.2 mg/kg; method in brief: as §2
MC-38 [9] = assay: Number of toxic deaths/number of mice in a group of non tumored mice treated in parallel with the tumor-bearing mice and observed for 100 days at a dose 0.30 mg/Kg; value given as 0/9; type: functional, Mus musculus; method in brief: as §3
MC-38 [10] = assay: Number of toxic deaths/number of mice in a group of non tumored mice treated in parallel with the tumor-bearing mice and observed for 100 days at a dose 0.60 mg/Kg; value given as 1/9; type: toxicity; conditions: mouse, in vivo, 0.6 mg/kg, 2400 h; method in brief: as §3
MC-38 [11] = assay: Mean survival time of treated / untreated group x100. (number of over 100-day survivors/number of total mice in the group) at a dose 0.60 mg/kg; type: functional, Mus musculus; conditions: dose 0.6 mg/kg; method in brief: as §2
HT-29 [12] = assay: 50% inhibition of incorporationf precursor [3H]thymidine into DNA HT-29 cell lines; type: functional, cell-based; conditions: Homo sapiens, HT-29, 2 h
Method in brief: (§4)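 HT-29 colon carcinoma monolayers, 10^4 cells per well, five wells per concentration. Drug exposure lasted 2 h, with [³H]thymidine and [2-¹⁴C]uridine (0.5 μCi each) added for the last hour. Cells were washed, trypsinized, counted and precipitated onto glass-fiber filters with 10% TCA. Acid-precipitable radioactivity was measured. IC50 is the concentration inhibiting 50% of incorporation; data are averages of replicate experiments.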

P388 [13] = assay: 50% inhibition of incorporation of precursor [3H]thymidine into DNA P388 cell lines; type: functional, cell-based; conditions: Mus musculus, P388, 2 h
P388 [14] = assay: 50% inhibition of incorporation precursor [14C]uridine into RNA P388 cell lines; type: functional, cell-based; conditions: Mus musculus
Rattus norvegicus [15] = species: Rattus norvegicus; assay: Percent of the protein conjugates isolated from incubation mixture containing rat microsomes; type: functional
Method in brief: (§5)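 Tritiated analogues were incubated with two systems. (T) sonicated P388 cell homogenates, 37 °C for 16 h. (M) liver microsomes from phenobarbital-induced rats, 6 h with an NADPH-generating system (glucose-6-phosphate dehydrogenase plus glucose 6-phosphate). Metabolites and water-soluble conjugates were isolated, separated by HPLC and expressed as percentages.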

Rattus norvegicus [16] = species: Rattus norvegicus; assay: Percent of the tissue bound conjugates isolated from incubation mixture containing rat microsomes; type: functional; method in brief: as §5
Rattus norvegicus [17] = species: Rattus norvegicus; assay: Percent of the unconverted isolated from incubation mixture containing rat microsomes; type: functional; method in brief: as §5
Rattus norvegicus [18] = species: Rattus norvegicus; assay: Percent of the SAD isolated from incubation mixture containing tumor cell homogenate(T) after 7.7 min; type: functional; method in brief: as §5
Rattus norvegicus [19] = species: Rattus norvegicus; assay: DNA-cleaving ability expressed as % of closed circular pBR322 DNA cleaved at 100 uM conc 100 uM; type: functional
Method in brief: (§6)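 pBR322 DNA (200 μM nucleotides) in 10 mM Tris·HCl pH 7.8 and 50 mM NaCl, with 4 mM Na₂S₂O₄ and 100 μM FeCl₂. Incubated with drug for 1 h at 20 °C, kept air-saturated. Supercoiled and open-circular forms were separated by agarose gel electrophoresis, stained with ethidium bromide and quantitated by densitometry. % cleaved was calculated from the open- and closed-circular amounts.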

Rattus norvegicus [20] = species: Rattus norvegicus; assay: DNA-cleaving ability expressed as % of closed circular pBR322 DNA cleaved […] conc 50 uM; type: functional; method in brief: as §6
Rattus norvegicus [21] = species: Rattus norvegicus; assay: Percent of the unidentified metabolites isolated from incubation mixture containing rat microsomes; type: functional; method in brief: as §5
Rattus norvegicus [22] = species: Rattus norvegicus; assay: The formation of adrenochrome from epinephrine in the absence of SOD(super oxide dismutase); type: functional
Method in brief: (§7)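 Drug-stimulated superoxide generation with rat liver microsomal enzymes and NADPH as cofactor. NADPH oxidation was read at 340 nm. Adrenochrome formed from epinephrine was read at 480 nm, with or without superoxide dismutase. % stimulation = [(drug-stimulated rate − basal rate)/basal rate] × 100. Values are mean ± standard error of triplicate analyses.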

Rattus norvegicus [23] = species: Rattus norvegicus; assay: The formation of adrenochrome from epinephrine in the presence of SOD(super oxide dismutase); + denotes ' Inhibited'; type: functional; method in brief: as §7
Rattus norvegicus [24] = species: Rattus norvegicus; assay: Stimulation of NADPH oxidation in the presence of rat liver microsomes; type: functional; method in brief: as §7
HT-29 [25] = assay: 50% inhibition of incorporationf precursor [3H]thymidine into RNA HT-29 cell lines; type: functional, cell-based; conditions: Homo sapiens, HT-29, 2 h; in the assay text read “[14C]uridine” for “[3H]thymidine”; method in brief: as §4
[26] = DNA-cleaving ability expressed as % of closed circular pBR322 DNA cleaved at 10 uM conc 10 uM
pBR322 plasmid DNA = assay: DNA-cleaving ability expressed as % of closed circular pBR322 DNA cleaved […]
Rattus norvegicus [27] = species: Rattus norvegicus; assay: Percent of the SAD isolated from incubation mixture containing rat micro somes, after 20.0 min
P388 (Mus musculus) [28] = assay: Percent of the unconverted isolated from incubation mixture containing tumor cell homogenate(T)
P388 (Mus musculus) [29] = assay: Percent of the protein conjugates isolated from incubation mixture containing tumor cell homogenate(T)
P388 (Mus musculus) [30] = assay: Percent of the tissue bound conjugates isolated from incubation mixture containing tumor cell homogenate(T)
P388 (Mus musculus) [31] = assay: Percent of the unidentified metabolites isolated from incubation mixture containing tumor cell homogenate(T)
P388 [32] = assay: Antitumor activity in P388/ADR (adriamycin resistant) in male BDF1 mice measured as optimal dose at dose 0.10-1.0 mg/kg/ inj, inp
Mus musculus = species: Mus musculus; assay: Percent of the SAD glucuronide and/or sulfate isolated from incubation mixture containing tumor cell homogenate(T) after 8.0, 10.5 min

Which inhibition in vivo at 0.3 mg/kg (MC-38 [1]) does the source give for `Cc1c2oc3c(C)c4oc(CC(=O)NCCCCN)nc4c(C(=O)N[C@@H]4C(=O)N[C@H](C(C)C)C(=O)N5CCC[C@H]5C(=O)N(C)CC(=O)N(C)[C@@H](C(C)C)C(=O)O[C@@H]4C)c3nc-2c(C(=O)N[C@@H]2C(=O)N[C@H](C(C)C)C(=O)N3CCC[C@H]3C(=O)N(C)CC(=O)N(C)[C@@H](C(C)C)C(=O)O[C@@H]2C)c(N)c1=O` here?
Its inhibition in vivo at 0.3 mg/kg is 80%.

And the ILS at 0.3 mg/kg (B16 [2])?
Its ILS at 0.3 mg/kg is 114%.

What about the MST (B16 [3]) of the same compound?
The MST was 62.

And the T/C (MC-38 [4])?
Its T/C is 170%.

And the inhibition in vivo at 0.6 mg/kg (MC-38 [5])?
Its inhibition in vivo at 0.6 mg/kg is 93%.

What about the inhibition in vivo at 1.2 mg/kg (MC-38 [6]) of the same compound?
Its inhibition in vivo at 1.2 mg/kg is 94%.

What about the Toxic deaths (MC-38 [7]) of the same compound?
The Toxic deaths was 2.

And the T/C (MC-38 [8])?
Its T/C is 231%.

What about the Toxic deaths (MC-38 [9]) of the same compound?
Its Toxic deaths is 0.

And the Toxic deaths (MC-38 [10])?
Its Toxic deaths is 1.

What about the T/C (MC-38 [11]) of the same compound?
The T/C was 250%.

And the IC50 (HT-29 [12])?
The IC50 was 365 nM.

What about the IC50 (P388 [13]) of the same compound?
The IC50 was 430 nM.

And the IC50 (P388 [14])?
The IC50 was 55 nM.

What about the Activity (Rattus norvegicus [15]) of the same compound?
The Activity was 10%.

What about the Activity (Rattus norvegicus [16]) of the same compound?
The Activity was 5%.

And the Activity (Rattus norvegicus [17])?
The Activity was 10%.

What about the Activity (Rattus norvegicus [18]) of the same compound?
Its Activity is 20%.

And the Activity (Rattus norvegicus [19])?
Its Activity is 58%.

What about the Activity (Rattus norvegicus [20]) of the same compound?
The Activity was 50%.

And the Activity (Rattus norvegicus [21])?
Its Activity is 8%.

And the Adrenochrome formation (Rattus norvegicus [22])?
The Adrenochrome formation was 22.1 nM min-1 (mg of protein)-1.

And the Adrenochrome formation (Rattus norvegicus [23])?
Its Adrenochrome formation is “Inhibited”.

And the NADPH oxidation (nM min-1 (mg of protein)-1) (Rattus norvegicus [24])?
Its NADPH oxidation (nM min-1 (mg of protein)-1) is 87.1.

And the IC50 (HT-29 [25])?
Its IC50 is 65 nM.

What about the Activity [26] of the same compound?
The Activity was 40%.

And the Activity (pBR322 plasmid DNA)?
The Activity was 45%.

What about the Activity (Rattus norvegicus [27]) of the same compound?
Its Activity is 65%.

What about the Activity (P388 (Mus musculus) [28]) of the same compound?
The Activity was 20%.

And the Activity (P388 (Mus musculus) [29])?
Its Activity is 8%.

And the Activity (P388 (Mus musculus) [30])?
Its Activity is 5%.

What about the Activity (P388 (Mus musculus) [31]) of the same compound?
The Activity was 5%.

What about the optimal dose (P388 [32]) of the same compound?
The optimal dose was 1 mg/kg.

What about the Activity (Mus musculus) of the same compound?
Its Activity is 40%.
